Activity calls are given as the source filed them. No cut-off for these calls is given here. *1 amine or outer side, *2 acyl side, *3 side chain or, on linkers, in order; H or OH if unused. Where a SMILES comes first, the peptide text is derived from it. [ ]: non-standard residue; d: D form. The star is where a group is joined. Emetine(N2') = CC[C@H]1CN2CCc3cc(OC)c(OC)cc3[C@@H]2C[C@@H]1C[C@@H]1c2cc(OC)c(OC)cc2CCN1*; PABC = O=C(OCc1ccc(N[*:1])cc1)[*:2]
What was measured:
Mus musculus [1] = assay: Toxicity in Balb/C mouse assessed as convulsion at 33 mg/kg, iv measured at 1 min post dose; assay type: organism-based; conditions: in vivo
Summary of the method: (§1)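 Male Balb/c mice, eight weeks old, about 25 g. Single IV bolus of 200 μL, doses ranging from 8 to 100 mg/kg, in 1% DMSO/saline or 10% cremophor/saline; vehicle-only controls. Each dose tested in triplicate. Mice watched for convulsions, death and behaviour after injection to set the maximum tolerated dose.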

Mus musculus [2] = assay: Toxicity in Balb/C mouse assessed as death at 33 mg/kg, iv measured at 1 min post dose; assay type: organism-based; conditions: in vivo; summary of the method: as §1
MDA-MB-231 = assay: Antiproliferative activity against human MDA-MB-231 cells at 50 to 10000 nM after 3 days by MTT assay; assay type: functional, cell-based
Summary of the method: (§2)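 LNCaP seeded at 5 × 10^3 cells/well; PC3, CWR22Rv1 and MDA-MB-231 at 2.5 × 10^3. The first three were grown in RPMI and MDA-MB-231 in DMEM, each with 10% FBS. After 24 h attachment, cells got final 10, 50, 100, 1000 or 10,000 nM (0.1% DMSO) in eight replicates. Viable cells by MTT on day 0, 3 and 5, A570 corrected at 650 nm. Experiments run at least twice.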

LNCaP = assay: Potency index, ratio of emetine IC50 to compound IC50 for human LNCAP cells expressing PSA; assay type: functional
PC-3 = assay: Antiproliferative activity against human PC3 cells at 50 to 10000 nM after 3 days by MTT assay; assay type: functional, cell-based; summary of the method: as §2
Mus musculus [3] = assay: Toxicity in Balb/C mouse assessed as convulsions at >25 mg/kg, iv; assay type: organism-based; conditions: in vivo; summary of the method: as §1
[4] = target: T1, Prostate-specific antigen (Homo sapiens, UniProt P07288); assay: Prodrug activation assessed as human PSA-mediated 4-((S)-1-(L-Alanyl)pyrrolidine-2-carboxamido)benzyl (R)-1-(((2R,3R,11bS)-3-ethyl-9,10-dimethoxy-1,3,4,6,7,11b-hexahydro-2Hpyrido[2,1-a]isoquinolin-2-yl)methyl)-6,7-dimethoxy-3,4-dihydroisoquinoline-2(1H)-carboxylate formation measured over 24 hrs by LC-MS analysis
T1 sequence (P07288 whole entry): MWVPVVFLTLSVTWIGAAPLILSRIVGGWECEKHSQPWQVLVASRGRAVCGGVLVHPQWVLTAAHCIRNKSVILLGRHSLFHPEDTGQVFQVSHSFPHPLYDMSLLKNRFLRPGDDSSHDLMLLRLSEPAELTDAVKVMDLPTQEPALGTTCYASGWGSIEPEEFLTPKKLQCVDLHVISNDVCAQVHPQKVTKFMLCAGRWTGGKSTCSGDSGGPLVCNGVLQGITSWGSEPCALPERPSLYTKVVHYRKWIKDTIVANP
Summary of the method: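 10 mM DMSO stock diluted to 200 μM final in PSA buffer (50 mM Tris·HCl, 100 mM NaCl, pH 7.4) with purified PSA at 20 μg/mL final and 2% DMSO. Shaken at 37 °C. Aliquots taken at time points, quenched with cold acetonitrile, held on ice, centrifuged, then analysed by reversed-phase C18 HPLC (215/285 nm) and mass spectrometry.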

Mus musculus [5] = assay: Toxicity in Balb/C mouse assessed as convulsion at 16 mg/kg, iv up to 1 min; assay type: organism-based; conditions: in vivo; summary of the method: as §1
Mus musculus [6] = assay: Toxicity in Balb/C mouse assessed as death at 16 mg/kg, iv up to 1 min; assay type: organism-based; conditions: in vivo; summary of the method: as §1
CWR22R = assay: Antiproliferative activity against human CWR22Rv1 cells expressing PSA after 3 days by MTT assay; assay type: functional, cell-based; conditions: 22Rv1, 72 h; summary of the method: as §2
[7] = Toxicity in iv dosed Balb/C mouse; assay type: organism-based; conditions: in vivo; summary of the method: as §1
Mus musculus [8] = assay: Toxicity in Balb/C mouse assessed as change in behavior at >100 mg/kg, iv; assay type: organism-based; conditions: in vivo; summary of the method: as §1
Mus musculus [9] = assay: Toxicity in Balb/C mouse assessed as mortality at >100 mg/kg, iv; assay type: organism-based; conditions: in vivo; summary of the method: as §1
Mus musculus [10] = assay: Toxicity in Balb/C mouse at 32 mg/kg, iv; assay type: organism-based; conditions: in vivo
Mus musculus [11] = assay: Toxicity in Balb/C mouse at >100 mg/kg, iv; assay type: organism-based; conditions: in vivo; summary of the method: as §1

## CC[C@H]1CN2CCc3cc(OC)c(OC)cc3[C@@H]2C[C@@H]1C[C@@H]1c2cc(OC)c(OC)cc2CCN1C(=O)OCc1ccc(NC(=O)[C@@H]2CCCN2C(=O)[C@H](C)NC(=O)[C@@H]2CCCN2C(=O)[C@H](C)NC(C)=O)cc1 (Ac-APAP[PABC]-{Emetine(N2')})
Mus musculus [1]
  Activity: Toxic
Mus musculus [2]
  Activity: Toxic

## CC[C@H]1CN2CCc3cc(OC)c(OC)cc3[C@@H]2C[C@@H]1C[C@@H]1c2cc(OC)c(OC)cc2CCN1C(=O)OCc1ccc(NC(=O)[C@@H]2CCCN2C(=O)[C@H](C)NC(=O)[C@H](CCC(N)=O)NC(=O)[C@H](CC(C)C)NC(=O)[C@H](CCCCN)NC(=O)[C@H](CO)NC(=O)[C@H](CO)NC(=O)[C@H](Cc2cnc[nH]2)NC(C)=O)cc1 (Ac-HSSKLQAP[PABC]-{Emetine(N2')})
MDA-MB-231
  Activity: Active
LNCaP
  Ratio IC50: 24
PC-3
  Activity: Active
Mus musculus [3]
  Activity: Toxic
[4]
  Drug metabolism: Metabolite_Notdetected

## CC[C@H]1CN2CCc3cc(OC)c(OC)cc3[C@@H]2C[C@@H]1C[C@@H]1c2cc(OC)c(OC)cc2CCN1C(=O)[C@@H]1CCCN1C(=O)[C@H](C)N
Mus musculus [5]
  Activity: Toxic
Mus musculus [6]
  Activity: Toxic

## CC[C@H]1CN2CCc3cc(OC)c(OC)cc3[C@@H]2C[C@@H]1C[C@H]1NCCc2cc(OC)c(OC)cc21 [EMETINE]
MDA-MB-231
  Activity: Active
PC-3
  Activity: Active
CWR22R
  IC50: 30.8 nM
[7]
  MTD: 8 mg/kg
Mus musculus [5]
  Activity: Toxic
Mus musculus [6]
  Activity: Toxic

## CC[C@H]1CN2CCc3cc(OC)c(OC)cc3[C@@H]2C[C@@H]1C[C@@H]1c2cc(OC)c(OC)cc2CCN1C(=O)CCC(=O)O
[7]
  MTD: > 100 mg/kg
Mus musculus [8]
  Activity: Non-Toxic
Mus musculus [9]
  Activity: Non-Toxic

## CC[C@H]1CN2CCc3cc(OC)c(OC)cc3[C@@H]2C[C@@H]1C[C@@H]1c2cc(OC)c(OC)cc2CCN1C(=O)/C(C)=C(/C)C(=O)O
Mus musculus [10]
  Activity: Toxic

## CC[C@H]1CN2CCc3cc(OC)c(OC)cc3[C@@H]2C[C@@H]1C[C@@H]1c2cc(OC)c(OC)cc2CCN1C(=O)OCc1ccc([N+](=O)[O-])cc1
[7]
  MTD: > 64 mg/kg
Mus musculus [8]
  Activity: Non-Toxic
Mus musculus [9]
  Activity: Non-Toxic
Mus musculus [11]
  Activity: Non-Toxic

## CC[C@H]1CN2CCc3cc(OC)c(OC)cc3[C@@H]2C[C@@H]1C[C@@H]1c2cc(OC)c(OC)cc2CCN1C(=O)/C=C(/CC(=O)O)C(=O)O
[7]
  MTD: > 100 mg/kg
Mus musculus [8]
  Activity: Non-Toxic
Mus musculus [9]
  Activity: Non-Toxic
